# Data published in ChEMBL document CHEMBL2040826, “Design, synthesis and antiviral activity of novel pyridazines” (Eur J Med Chem, 2012).
# Assays:
# [1] = Cytotoxicity against human TZM-bl cells at 10 uM after 48 hrs by MTT assay; format: cell-based
# Tobacco mosaic virus [2] = experiment: In vivo antiviral activity against TMV assessed as protection effect at 500 ug/ml; format: functional
# Tobacco mosaic virus [3] = experiment: In vivo antiviral activity against TMV assessed as inactivation effect at 500 ug/ml; format: functional
# Tobacco mosaic virus [4] = experiment: In vivo antiviral activity against TMV assessed as curative effect at 500 ug/ml; format: functional
# [5] = tested on: Human immunodeficiency virus; experiment: Antiviral activity against HIV infected in human TZM-bl cells at 10 uM after 48 hrs by measuring luciferase activity by luminometer analysis; format: functional; settings: Human immunodeficiency virus 1, TZM-bl
# Outline: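 TZM-bl cells seeded at 10⁴ cells/well; samples (from DMSO stocks) added next day, then pseudotyped HIV; final DMSO 2%. Incubated 48 h at 37 °C in humidified CO₂. Steady-glow luciferase substrate added, lysis 20 min in dark, luminescence read. AZT and MK-0518 as positive controls; expressed as percent inhibition.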
# Tobacco mosaic virus [6] = experiment: In vitro antiviral activity against TMV at 500 ug/ml; format: functional
compound,measurement,setting,value
COC(=O)c1c(C(F)(F)F)nn(-c2ccccc2)c(=O)c1O,Activity,[1],Non-toxic
same,Activity,Tobacco mosaic virus [2],11.4%
same,Activity,Tobacco mosaic virus [3],18.9%
same,Activity,Tobacco mosaic virus [4],10.7%
same,inhibition at 10 µM,[5],-0.75%
same,inhibition at 500 µg/mL,Tobacco mosaic virus [6],15.5%
O=c1c(O)cc(C(F)(F)F)nn1-c1ccccc1,Activity,[1],Non-toxic
same,Activity,Tobacco mosaic virus [2],7.6%
same,Activity,Tobacco mosaic virus [3],0%
same,Activity,Tobacco mosaic virus [4],14.8%
same,inhibition at 10 µM,[5],6.33%
same,inhibition at 500 µg/mL,Tobacco mosaic virus [6],0%
COC(=O)c1c(C(F)(F)F)nn(-c2ccccc2)c(=O)c1OC,Activity,[1],Non-toxic
same,Activity,Tobacco mosaic virus [2],19.2%
same,Activity,Tobacco mosaic virus [3],16.5%
same,Activity,Tobacco mosaic virus [4],12.5%
same,inhibition at 10 µM,[5],5.9%
same,inhibition at 500 µg/mL,Tobacco mosaic virus [6],20%
O=C(NCc1ccc(F)cc1)c1c(C(F)(F)F)nn(-c2ccccc2)c(=O)c1O,Activity,[1],Non-toxic
same,Activity,Tobacco mosaic virus [2],32.6%
same,Activity,Tobacco mosaic virus [3],36.7%
same,Activity,Tobacco mosaic virus [4],30.2%
same,inhibition at 10 µM,[5],27.9%
same,inhibition at 500 µg/mL,Tobacco mosaic virus [6],38.5%
COC(=O)c1c(C(F)(F)F)nn(-c2ccc(F)cc2)c(=O)c1O,Activity,[1],Non-toxic
same,inhibition at 10 µM,[5],1.3%
O=c1c(O)cc(C(F)(F)F)nn1-c1ccc(F)cc1,Activity,[1],Non-toxic
same,inhibition at 10 µM,[5],-11.6%
COC(=O)c1c(C(F)(F)F)nn(-c2ccc(F)cc2)c(=O)c1OC,Activity,[1],Non-toxic
same,Activity,Tobacco mosaic virus [2],11.7%
same,Activity,Tobacco mosaic virus [3],7.5%
same,Activity,Tobacco mosaic virus [4],18.6%
same,inhibition at 10 µM,[5],7.34%
same,inhibition at 500 µg/mL,Tobacco mosaic virus [6],22.5%
O=C(NCc1ccc(F)cc1)c1c(C(F)(F)F)nn(-c2ccc(F)cc2)c(=O)c1O,Activity,[1],Non-toxic
same,Activity,Tobacco mosaic virus [2],15.6%
same,Activity,Tobacco mosaic virus [3],10.3%
same,Activity,Tobacco mosaic virus [4],17.4%
same,inhibition at 10 µM,[5],19.5%
same,inhibition at 500 µg/mL,Tobacco mosaic virus [6],18.6%
O=C(NCc1ccc(F)cc1)c1c(C(F)(F)F)nn(-c2ccc(F)cc2)c(=O)c1NCc1ccc(F)cc1,Activity,[1],Non-toxic
same,Activity,Tobacco mosaic virus [2],31.3%
same,Activity,Tobacco mosaic virus [3],30.2%
same,Activity,Tobacco mosaic virus [4],34%
same,inhibition at 10 µM,[5],19.5%
same,inhibition at 500 µg/mL,Tobacco mosaic virus [6],28.5%
COC(=O)c1c(C(F)(F)F)nn(Cc2ccc(F)cc2)c(=O)c1OC,Activity,[1],Non-toxic
same,Activity,Tobacco mosaic virus [2],20.2%
same,Activity,Tobacco mosaic virus [3],11.2%
same,Activity,Tobacco mosaic virus [4],10.3%
same,inhibition at 10 µM,[5],13.9%
same,inhibition at 500 µg/mL,Tobacco mosaic virus [6],27.5%
O=C(NCc1ccc(F)cc1)c1c(C(F)(F)F)nn(Cc2ccc(F)cc2)c(=O)c1O,Activity,[1],Non-toxic
same,Activity,Tobacco mosaic virus [2],28.3%
same,Activity,Tobacco mosaic virus [3],21.4%
same,Activity,Tobacco mosaic virus [4],21.7%
same,inhibition at 10 µM,[5],29.3%
same,inhibition at 500 µg/mL,Tobacco mosaic virus [6],30%
COC(=O)c1c(C(F)(F)F)nn(Cc2ccccn2)c(=O)c1O,Activity,[1],Non-toxic
same,Activity,Tobacco mosaic virus [2],16.7%
same,Activity,Tobacco mosaic virus [3],18.3%
same,Activity,Tobacco mosaic virus [4],9.3%
same,inhibition at 10 µM,[5],5.41%
same,inhibition at 500 µg/mL,Tobacco mosaic virus [6],21.3%
COC(=O)c1c(C(F)(F)F)nn(Cc2ccccn2)c(=O)c1OC,Activity,[1],Non-toxic
same,Activity,Tobacco mosaic virus [2],15.2%
same,Activity,Tobacco mosaic virus [3],0%
same,Activity,Tobacco mosaic virus [4],0%
same,inhibition at 10 µM,[5],20.2%
same,inhibition at 500 µg/mL,Tobacco mosaic virus [6],0%
O=C(NCc1ccc(F)cc1)c1c(C(F)(F)F)nn(Cc2ccccn2)c(=O)c1O,Activity,[1],Non-toxic
same,Activity,Tobacco mosaic virus [2],18.6%
same,Activity,Tobacco mosaic virus [3],5.2%
same,Activity,Tobacco mosaic virus [4],7.6%
same,inhibition at 10 µM,[5],2.99%
same,inhibition at 500 µg/mL,Tobacco mosaic virus [6],10%
COC(=O)c1c(C(F)(F)F)nn(Cc2cccnc2)c(=O)c1OC,Activity,[1],Non-toxic
same,inhibition at 10 µM,[5],19.5%
O=C(NCc1ccc(F)cc1)c1c(C(F)(F)F)nn(Cc2cccnc2)c(=O)c1O,Activity,[1],Non-toxic
same,Activity,Tobacco mosaic virus [2],18.9%
same,Activity,Tobacco mosaic virus [3],18.2%
same,Activity,Tobacco mosaic virus [4],12.8%
same,inhibition at 10 µM,[5],7.31%
same,inhibition at 500 µg/mL,Tobacco mosaic virus [6],7.5%
COC(=O)c1c(C(F)(F)F)nn(CC2CCCO2)c(=O)c1OC (stereo unspecified),Activity,[1],Non-toxic
same,Activity,Tobacco mosaic virus [2],10.3%
same,Activity,Tobacco mosaic virus [3],19.7%
same,Activity,Tobacco mosaic virus [4],0%
same,inhibition at 10 µM,[5],9.3%
same,inhibition at 500 µg/mL,Tobacco mosaic virus [6],13.6%
O=C(NCc1ccc(F)cc1)c1c(C(F)(F)F)nn(CC2CCCO2)c(=O)c1O (stereo unspecified),Activity,[1],Non-toxic
same,Activity,Tobacco mosaic virus [2],0%
same,Activity,Tobacco mosaic virus [3],13.2%
same,Activity,Tobacco mosaic virus [4],0%
same,inhibition at 10 µM,[5],-3.02%
same,inhibition at 500 µg/mL,Tobacco mosaic virus [6],0%
COC(=O)c1c(C(F)(F)F)nn(Cc2ccco2)c(=O)c1OC,Activity,[1],Non-toxic
same,Activity,Tobacco mosaic virus [2],0%
same,Activity,Tobacco mosaic virus [3],0%
same,Activity,Tobacco mosaic virus [4],7.2%
same,inhibition at 10 µM,[5],-3.39%
same,inhibition at 500 µg/mL,Tobacco mosaic virus [6],8.5%
O=C(NCc1ccc(F)cc1)c1c(C(F)(F)F)nn(Cc2ccco2)c(=O)c1O,Activity,[1],Non-toxic
same,inhibition at 10 µM,[5],13%
COC(=O)c1c(C(F)(F)F)nn(Cc2cccs2)c(=O)c1OC,Activity,[1],Non-toxic
same,Activity,Tobacco mosaic virus [2],10%
same,Activity,Tobacco mosaic virus [3],15.1%
same,Activity,Tobacco mosaic virus [4],19.5%
same,inhibition at 10 µM,[5],37%
same,inhibition at 500 µg/mL,Tobacco mosaic virus [6],12.4%
O=C(NCc1ccc(F)cc1)c1c(C(F)(F)F)nn(Cc2cccs2)c(=O)c1O,Activity,[1],Non-toxic
same,Activity,Tobacco mosaic virus [2],0%
same,Activity,Tobacco mosaic virus [3],0%
same,Activity,Tobacco mosaic virus [4],14.2%
same,inhibition at 10 µM,[5],-7.5%
same,inhibition at 500 µg/mL,Tobacco mosaic virus [6],0%
O=C(NCc1ccc(F)cc1)c1c(C(F)(F)F)nn(Cc2cccs2)c(=O)c1NCc1ccc(F)cc1,Activity,[1],Non-toxic
same,Activity,Tobacco mosaic virus [2],24.7%
same,Activity,Tobacco mosaic virus [3],19.5%
same,Activity,Tobacco mosaic virus [4],23.6%
same,inhibition at 10 µM,[5],12.7%
same,inhibition at 500 µg/mL,Tobacco mosaic virus [6],30%
COC(=O)c1c(C(F)(F)F)nn(C)c(=O)c1OC,Activity,[1],Non-toxic
same,Activity,Tobacco mosaic virus [2],20.5%
same,Activity,Tobacco mosaic virus [3],27.3%
same,Activity,Tobacco mosaic virus [4],26.5%
same,inhibition at 10 µM,[5],-4%
same,inhibition at 500 µg/mL,Tobacco mosaic virus [6],25%
Cn1nc(C(F)(F)F)c(C(=O)NCc2ccc(F)cc2)c(O)c1=O,Activity,[1],Non-toxic
same,Activity,Tobacco mosaic virus [2],32.8%
same,Activity,Tobacco mosaic virus [3],25.4%
same,Activity,Tobacco mosaic virus [4],28.4%
same,inhibition at 10 µM,[5],-3.5%
same,inhibition at 500 µg/mL,Tobacco mosaic virus [6],19.6%
Cn1nc(C(F)(F)F)c(C(=O)NCc2ccc(F)cc2)c(NCc2ccc(F)cc2)c1=O,Activity,[1],Non-toxic
same,Activity,Tobacco mosaic virus [2],17.5%
same,Activity,Tobacco mosaic virus [3],23.9%
same,Activity,Tobacco mosaic virus [4],11.3%
same,inhibition at 10 µM,[5],53.5%
same,inhibition at 500 µg/mL,Tobacco mosaic virus [6],8.6%
COC(=O)c1c(C(F)(F)F)nn(C/C=C/c2ccccc2)c(=O)c1OC,Activity,[1],Non-toxic
same,Activity,Tobacco mosaic virus [2],22.9%
same,Activity,Tobacco mosaic virus [3],23.7%
same,Activity,Tobacco mosaic virus [4],29.8%
same,inhibition at 10 µM,[5],-19.4%
same,inhibition at 500 µg/mL,Tobacco mosaic virus [6],20.3%
O=C(NCc1ccc(F)cc1)c1c(C(F)(F)F)nn(C/C=C/c2ccccc2)c(=O)c1O,Activity,[1],Non-toxic
same,Activity,Tobacco mosaic virus [2],12.2%
same,Activity,Tobacco mosaic virus [3],0%
same,Activity,Tobacco mosaic virus [4],10.2%
same,inhibition at 10 µM,[5],-27.2%
same,inhibition at 500 µg/mL,Tobacco mosaic virus [6],18.4%
COC(=O)c1c(C(F)(F)F)nn(C(C)(C)C)c(=O)c1OC,Activity,[1],Non-toxic
same,Activity,Tobacco mosaic virus [2],5.7%
same,Activity,Tobacco mosaic virus [3],0%
same,Activity,Tobacco mosaic virus [4],6.3%
same,inhibition at 10 µM,[5],-6.5%
same,inhibition at 500 µg/mL,Tobacco mosaic virus [6],0%
CC(C)(C)n1nc(C(F)(F)F)cc(NCc2ccc(F)cc2)c1=O,Activity,[1],Non-toxic
same,Activity,Tobacco mosaic virus [2],30.2%
same,Activity,Tobacco mosaic virus [3],15.3%
same,Activity,Tobacco mosaic virus [4],20.2%
same,inhibition at 10 µM,[5],41.9%
same,inhibition at 500 µg/mL,Tobacco mosaic virus [6],26.2%
CC(C)(C)n1nc(C(F)(F)F)cc(O)c1=O,Activity,[1],Non-toxic
same,Activity,Tobacco mosaic virus [2],23.1%
same,Activity,Tobacco mosaic virus [3],18.6%
same,Activity,Tobacco mosaic virus [4],27.2%
same,inhibition at 10 µM,[5],-11.6%
same,inhibition at 500 µg/mL,Tobacco mosaic virus [6],31.7%
Cc1nnc(C(=O)NC(C)(C)c2nc(C(=O)NCc3ccc(F)cc3)c(O)c(=O)n2C)o1 [RALTEGRAVIR POTASSIUM],inhibition at 10 µM,[5],95.1%
NC(=O)c1ncn([C@@H]2O[C@H](CO)[C@@H](O)[C@H]2O)n1 [RIBAVIRIN],Activity,Tobacco mosaic virus [2],39.6%
same,Activity,Tobacco mosaic virus [3],34.2%
same,Activity,Tobacco mosaic virus [4],32.7%
same,inhibition at 500 µg/mL,Tobacco mosaic virus [6],38.5%
Cc1cn([C@H]2C[C@H](N=[N+]=[N-])[C@@H](CO)O2)c(=O)[nH]c1=O [ZIDOVUDINE],inhibition at 10 µM,[5],100%
